Results filed as inconclusive are left out.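 The calls were made as follows, unless noted: active = inhibition over a set limit, the all-compound mean plus 3 SD, in both replicate runs; inconclusive = over that limit in just one replicate run; inactive = at or under that limit in both runs.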
Tests used:
[1] = S. cerevisiae growth inhibition in permissive medium (OD615), pilot counter-assay for S. cerevisiae lifespan shortening project, permissive growth control (AID 705;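 active = growth inhibition above 25% in both replicates, a cutoff set 3 SD above the mean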); settings: OD615, 24 h, at 10 µM, stronger effect = higher value
Procedure, shortened: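 System: engineered DeaD yeast; Medium: permissive raffinose/galactose medium; Compound dosing: 10 µM single dose, 0.25% DMSO; Incubation: 4 h cell pre-growth, 24 h exposure at 30 °C; Technique: OD at 615 nm; Evaluation: growth inhibition from lowered OD615 after 24 h.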

[2] = S. cerevisiae growth inhibition in restrictive medium, OD615, pilot screen, restrictive growth control, yeast lifespan reduction project (AID 706;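 active = growth inhibition above a set limit, 3 SD over mean compound inhibition, in both replicates, cut at about 43% in these data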;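 also: modified DeaD lifespan yeast strain shifted to restrictive glucose medium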); settings: OD615, 48 h, at 10 µM, stronger effect = higher value
Procedure, shortened: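 Material: modified S. cerevisiae; buffer or medium: CSMM-D glucose medium; doses: one concentration, 10 µM final, 0.25% DMSO; incubation: 48 h compound exposure at 30 °C; detection: optical density at 615 nm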

[3] = doxorubicin toxicity protection in MRP-1 cells – H69AR cells, CellTiter-Glo, duplicate, MRP-1 activator project, pilot screen (AID 807;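 active = viability increase at or above a cutoff of the median across tested compounds plus 3 SD, cut at about 8.5% in these data, passing the limit was not always enough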;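 also: compound pretreatment 18-22 h then 72 h combined with doxorubicin; 0% = doxorubicin alone and 100% = vehicle without doxorubicin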); settings: H69AR viability with doxorubicin, CellTiter-Glo luminescence; at 10 µM; stronger effect = higher value
[4] = viability of HCT116 without oncogenic beta-catenin – human colon tumor cells, pilot screen (AID 823;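 active = cell viability at or below a set limit in both duplicate runs, the limit being the all-compound median minus 4 SD, cut at about 23% in these data, passing the limit was not always enough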;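 also: 0% = wells killed by 20 µM Hyamine and 100% = untreated DMSO cell wells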); settings: HCT116 beta-catenin knockout viability, CellTiter-Glo, 60 h; at 10 µM; stronger effect = lower value
[5] = viability of PTEN-null HCT116 cells – cell-based, HCT116 clonal line, CellTiter-Glo, pilot screen (AID 824;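 active = viability at or below 27.92% in each of two runs, the all-compound median minus 4 SD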;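 also: 0% = 20 µM Hyamine control and 100% = vehicle cell control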); settings: HCT116 PTEN-deleted viability, 60 h, at 10 µM, stronger effect = lower value
[6] = RAM pathway blockade in budding yeast – dse1pr::URA3 reporter, 5-FOA selection, pilot screen (AID 869);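 also: 0% = DMSO wells with no growth and 100% = 10 µM 1-NA-PP1 with full growth; RAM network block rescues cells from 5-FOA so hits raise OD615 growth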; settings: S. cerevisiae dse1pr::URA3 5-FOA growth, OD615, 2 d; at 10 µM; stronger effect = higher value; strain carries analog-sensitive mutant Cbk1 kinase
[7] = RAM signaling pathway blockade in yeast – S. cerevisiae, Pdr1DBD-CYC8 efflux-inhibited sensitized strain, primary screen (AID 1298;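 active = RAM network inhibition above 8.4% in each of two replicates, 3 SD over the compound average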;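 also: 0% = DMSO untreated cells without growth and 100% = 10 µM 1-NA-PP1 full growth; higher means more yeast growth rescued from 5-FOA killing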); settings: S. cerevisiae cbk1-as DSE1-URA3 strain, 5-FOA growth OD615, 2 d; at 50 µM; stronger effect = higher value

CCCn1c(CCC(=O)O)ccc1-c1cccs1
inactive: growth inhibition [1] 5.45% | growth inhibition [2] 7.04% | viability increase [3] -2.75% | viability [4] 93.4% | viability [5] 102% | inhibition [6] 0.78% | RAM network inhibition [7] -0.03%

COC(=O)c1ccc2c(c1)N(Cc1nc(-c3cccc(C)c3)oc1C)C(=O)C1CCCN21 (configuration not stated)
inactive: growth inhibition [1] -13% | growth inhibition [2] -8.79% | viability increase [3] -2.37% | viability [4] 92% | viability [5] 84.3% | inhibition [6] 2.06% | RAM network inhibition [7] 5.71%

COc1ccc(N=C(C)C2=C(O)COC2=O)cc1
inactive: growth inhibition [1] -1.31% | growth inhibition [2] 5.13% | viability increase [3] -3.62% | viability [4] 97.6% | viability [5] 99% | inhibition [6] 1.12% | RAM network inhibition [7] 5.23%

Cn1c(Cn2c(=O)sc3ccccc32)nnc1SCC(=O)N1CCc2ccccc21
inactive: growth inhibition [1] -8.97% | growth inhibition [2] -4.5% | viability increase [3] -1.09% | viability [4] 86.1% | viability [5] 92.6% | inhibition [6] 2.98% | RAM network inhibition [7] 2.79%

CCOC(=O)C1Cn2c(nc3c(c2=O)C(C)(CC)Cc2ccccc2-3)S1 (configuration not stated)
inactive: growth inhibition [1] -4.55% | growth inhibition [2] 5.55% | viability increase [3] -2.18% | viability [4] 82.1% | viability [5] 77.7% | inhibition [6] 1.5% | RAM network inhibition [7] 3.03%

CCOc1ccccc1CNS(=O)(=O)c1ccc2c(c1)oc(=O)n2C
inactive: growth inhibition [1] -8.67% | growth inhibition [2] -0.955% | viability increase [3] -1.75% | viability [4] 102% | viability [5] 94% | inhibition [6] -0.575% | RAM network inhibition [7] 1.03%

CC1CCc2c(sc3ncnc(NCCN4CCOCC4)c23)C1 (configuration not stated)
inactive: growth inhibition [1] -7.6% | growth inhibition [2] -5.73% | viability increase [3] -6.47% | viability [4] 96.4% | viability [5] 95% | inhibition [6] 1.02% | RAM network inhibition [7] 5.28%

COc1cccc(OC)c1C(=O)Nc1nnc(C(C)C)s1
inactive: growth inhibition [1] -6.36% | growth inhibition [2] 6.23% | viability increase [3] -1.98% | viability [4] 89.9% | viability [5] 85.1% | inhibition [6] 2.25% | RAM network inhibition [7] 0.97%

CCc1nc(N(CC)CC)c2oc3ccccc3c2n1
inactive: growth inhibition [1] -2.86% | growth inhibition [2] -35.2% | viability increase [3] -4.87% | viability [4] 75.5% | viability [5] 71% | inhibition [6] -0.16% | RAM network inhibition [7] 1.04%

CCOc1ccc(C2CC(=O)NC(SCC(=O)OC)=C2C#N)cc1 (configuration not stated)
inactive: growth inhibition [1] 3.64% | growth inhibition [2] 6.22% | viability increase [3] 2.65% | viability [4] 102% | viability [5] 105% | inhibition [6] 1.87% | RAM network inhibition [7] 1.2%

C=CCN1C(=O)C2C(C(=O)NC)C3(C)C=CC2(O3)C1C(=O)NCc1ccc(OC)cc1 (configuration not stated)
inactive: growth inhibition [1] -5.37% | growth inhibition [2] 3.69% | viability increase [3] 1.33% | viability [4] 103% | viability [5] 99.9% | inhibition [6] 0.89% | RAM network inhibition [7] 0.49%

O=C(OCC(=O)N1CCN(C(=O)c2ccco2)CC1)c1sc2ccccc2c1Cl
inactive: growth inhibition [1] -14.3% | growth inhibition [2] -20.1% | viability increase [3] -2.74% | viability [4] 96.3% | viability [5] 102% | inhibition [6] 0.845% | RAM network inhibition [7] 5.57%

COc1ccc2nc(SCc3nc(N)nc(Nc4ccccc4)n3)[nH]c2c1
inactive: growth inhibition [1] -8.8% | growth inhibition [2] 15.4% | viability increase [3] 0.65% | viability [4] 67.7% | viability [5] 80.3% | inhibition [6] 0.72% | RAM network inhibition [7] 6.33%

COc1cccc(NS(=O)(=O)c2cn(C)c(=O)n(C)c2=O)c1
inactive: growth inhibition [1] -11% | growth inhibition [2] -3.64% | viability increase [3] -0.89% | viability [4] 93.7% | viability [5] 92.9% | inhibition [6] 2.42% | RAM network inhibition [7] 0.89%

COc1ccc(S(=O)(=O)N2CCN(c3c(C)cccc3C)CC2)cc1OC
inactive: growth inhibition [1] -1.27% | growth inhibition [2] -7.95% | viability increase [3] -1% | viability [4] 78.2% | viability [5] 74.4% | inhibition [6] 0.435% | RAM network inhibition [7] 10.8%

CCOC(=O)c1c(C)nc(-c2ccccc2)nc1NC(C)=O
inactive: growth inhibition [1] -15.7% | growth inhibition [2] -5.61% | viability increase [3] -0.84% | viability [4] 92% | viability [5] 89.5% | inhibition [6] 1.92% | RAM network inhibition [7] 7.29%

Cc1c(NC(=O)OCCSc2nc(N(C)C)nc(N(C)C)n2)sc(=S)n1C
inactive: growth inhibition [1] 2.93% | growth inhibition [2] 3.13% | viability increase [3] -0.48% | viability [4] 83% | viability [5] 76% | inhibition [6] 2.92% | RAM network inhibition [7] 1.79%

O/N=C1/CCCSc2ccccc21
inactive: growth inhibition [1] -7.19% | growth inhibition [2] -16.8% | viability increase [3] -1.24% | viability [4] 96.6% | viability [5] 97.9% | inhibition [6] 0.95% | RAM network inhibition [7] 2.18%

CCOc1ccccc1NC(=O)CSc1nnc(Cn2c(=O)sc3ccccc32)n1C
inactive: growth inhibition [1] -8.96% | growth inhibition [2] 9.08% | viability increase [3] -2.73% | viability [4] 91.5% | viability [5] 92% | inhibition [6] 1.48% | RAM network inhibition [7] 2.49%

COc1ccc(-c2noc(Cc3cccs3)n2)cc1
inactive: growth inhibition [1] 0.04% | growth inhibition [2] 3.45% | viability increase [3] -2.47% | viability [4] 102% | viability [5] 93.3% | inhibition [6] 2.76% | RAM network inhibition [7] 4.89%

CC(C)NC(=O)C1CCCN(c2nnc(-n3cccc3)s2)C1 (configuration not stated)
inactive: growth inhibition [1] -0.35% | growth inhibition [2] 14.8% | viability increase [3] -3.11% | viability [4] 108% | viability [5] 97.6% | inhibition [6] -0.455% | RAM network inhibition [7] 0.02%

COC(=O)CSc1nc2ccccc2nc1SCC(=O)OC
inactive: growth inhibition [1] -11.7% | growth inhibition [2] -9.89% | viability increase [3] -2% | viability [4] 93.4% | viability [5] 92% | inhibition [6] 2.12% | RAM network inhibition [7] 7.83%

COC(=O)c1cc(-c2ccc(Br)cc2)on1
inactive: growth inhibition [1] 1.85% | growth inhibition [2] 1.59% | viability increase [3] -2.76% | viability [4] 102% | viability [5] 96.6% | inhibition [6] 0.09% | RAM network inhibition [7] 1.79%

COCCN1C=C(C(=O)OC)C(c2ccc(OC)c(OC)c2)C(C(=O)OC)=C1
inactive: growth inhibition [1] -4.43% | growth inhibition [2] -9.06% | viability increase [3] -0.95% | viability [4] 98% | viability [5] 100% | inhibition [6] 1.43% | RAM network inhibition [7] -0.97%

COc1ccc2c(c1)OC13CCN(C)CC1C2C(C(=O)c1ccc(F)cc1)C(=O)N3 (configuration not stated)
inactive: growth inhibition [1] -25.9% | growth inhibition [2] -21.6% | viability increase [3] -4.02% | viability [4] 78.9% | viability [5] 81.4% | inhibition [6] 0.27% | RAM network inhibition [7] 0.97%

CCc1ccccc1NC(=O)c1onc(C)c1Cl
inactive: growth inhibition [1] -5.87% | growth inhibition [2] 1.99% | viability increase [3] -0.41% | viability [4] 108% | viability [5] 97.7% | inhibition [6] 2.18% | RAM network inhibition [7] -1.13%

Cc1ccc(-c2nc3ncccc3o2)cc1NC(=O)Cc1ccc(Cl)cc1
inactive: growth inhibition [1] -17.4% | growth inhibition [2] -10.8% | viability increase [3] -4.9% | viability [4] 81.8% | viability [5] 82.9% | inhibition [6] 2.07% | RAM network inhibition [7] 1.75%

Cc1cc(C(=O)Nc2ccc3c(c2)OCCO3)co1
inactive: growth inhibition [1] -4.03% | growth inhibition [2] 5.26% | viability increase [3] -0.16% | viability [4] 96.7% | viability [5] 92.1% | inhibition [6] 0.06% | RAM network inhibition [7] -0.41%

CCCCn1c(CCNC(=O)CCC)nc2ccccc21
inactive: growth inhibition [1] -9.84% | growth inhibition [2] 4.55% | viability increase [3] -0.74% | viability [4] 99.1% | viability [5] 108% | inhibition [6] 2.43% | RAM network inhibition [7] -0.53%

C(=N\c1nc2ccccc2n1Cc1ccccc1)/c1cccs1
inactive: growth inhibition [1] -3.85% | growth inhibition [2] -3.94% | viability increase [3] -3.85% | viability [4] 88.7% | viability [5] 88.6% | inhibition [6] 1.94% | RAM network inhibition [7] 4.3%

COc1nc(Nc2ccc3c(c2)OCO3)nc(OC)n1
inactive: growth inhibition [1] -22% | growth inhibition [2] -10.4% | viability increase [3] -2.8% | viability [4] 102% | viability [5] 93.6% | inhibition [6] 3.51% | RAM network inhibition [7] 4.7%

CCOC(=O)N1CCN(C(=O)c2ccccc2Oc2ccccc2)CC1
inactive: growth inhibition [1] -5.57% | growth inhibition [2] 0.11% | viability increase [3] -1.94% | viability [4] 91% | viability [5] 93.3% | inhibition [6] -0.56% | RAM network inhibition [7] 0.52%

Cc1cc(-n2nc(C)cc2C)nc(NS(=O)(=O)c2ccccc2)n1
inactive: growth inhibition [1] -11.4% | growth inhibition [2] -20.8% | viability increase [3] -2.09% | viability [4] 94.8% | viability [5] 94.3% | inhibition [6] 2.98% | RAM network inhibition [7] 4.2%

CCn1cc(C(=O)N2CC(C)CC(C)C2)c(=O)c2cc(S(=O)(=O)N(C)C)ccc21 (configuration not stated)
inactive: growth inhibition [1] 4.35% | growth inhibition [2] 6.52% | viability increase [3] -0.18% | viability [4] 103% | viability [5] 101% | inhibition [6] -0.3% | RAM network inhibition [7] 2.78%

Cc1occc1C(=O)NCc1ccc2c(c1)OCO2
inactive: growth inhibition [1] -7.06% | growth inhibition [2] 3.86% | viability increase [3] 0.84% | viability [4] 101% | viability [5] 99.2% | inhibition [6] 1.78% | RAM network inhibition [7] 1.93%

O=C(CSc1nccc2ccccc12)N1CCN(c2ccccn2)CC1
inactive: growth inhibition [1] -3.48% | growth inhibition [2] 8.46% | viability increase [3] -2.78% | viability [4] 97.5% | viability [5] 99.8% | inhibition [6] 0.295% | RAM network inhibition [7] -0.26%
